ChEMBL document CHEMBL3861962 (Eur J Med Chem, 2016)

Tests used:
[1] = Drug metabolism in human liver microsomes assessed as formation of 4-(1,1,1,3,3,3-hexafluoro-2-hydroxypropan-2-yl)-N-(6-(2-hydroxyethoxy)-5-(2-hydroxyphenoxy)-2,2'-bipyrimidin-4-yl)benzenesulfonamide at 5 uM in presence of NADPH after 30 mins by LC-MS/MS analysis; assay type: ADME; settings: 0.5 h
Method in brief: (§1)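 Substrate at 5 μM final in 100 mM potassium phosphate, pH 7.4, incubated with human liver microsomes or baculovirus-expressed recombinant CYP3A4, 2D6 or 2C9. Reaction started with 1 mM NADPH and run 0, 15 and 30 min at 37 °C. Stopped with ice-cold acetonitrile containing labetalol internal standard, then centrifuged. Supernatant analysed by LC-MS/MS on a C18 column at 40 °C. Blank was enzyme without substrate.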

[2] = Retention time of the compound; assay type: physicochemical
Cytochrome P450 3A4 [3] = molecular target: T1, Cytochrome P450 3A4 (Homo sapiens, UniProt P08684); assay: Drug metabolism assessed as human recombinant CYP3A4-mediated formation of 4-(1,1,1,3,3,3-hexafluoro-2-hydroxypropan-2-yl)-N-(6-(2-hydroxyethoxy)-5-(2-hydroxyphenoxy)-2,2'-bipyrimidin-4-yl)benzenesulfonamide at 5 uM in presence of NADPH after 30 mins by LC-MS/MS analysis; assay type: ADME; settings: recombinant enzyme, 0.5 h; method in brief: as §1
T1 sequence (P08684 whole entry): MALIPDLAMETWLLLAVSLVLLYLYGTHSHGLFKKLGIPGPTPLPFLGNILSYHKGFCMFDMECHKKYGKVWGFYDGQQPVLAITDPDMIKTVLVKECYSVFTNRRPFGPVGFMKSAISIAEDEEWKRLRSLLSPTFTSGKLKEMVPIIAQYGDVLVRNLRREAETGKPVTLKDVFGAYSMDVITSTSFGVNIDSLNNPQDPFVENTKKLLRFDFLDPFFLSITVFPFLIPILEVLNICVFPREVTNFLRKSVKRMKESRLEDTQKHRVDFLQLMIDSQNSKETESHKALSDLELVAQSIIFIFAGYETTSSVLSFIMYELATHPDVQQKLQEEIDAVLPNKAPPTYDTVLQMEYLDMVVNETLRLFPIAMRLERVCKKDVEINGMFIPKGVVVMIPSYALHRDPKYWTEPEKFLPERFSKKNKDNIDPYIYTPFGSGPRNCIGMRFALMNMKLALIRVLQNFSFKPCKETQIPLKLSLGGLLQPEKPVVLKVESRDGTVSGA

[4] = Metabolic stability in human liver microsomes assessed as parent compound remaining at 5 uM in presence of NADPH after 30 mins by LC-MS/MS analysis; assay type: ADME; settings: read-out: Stability
Method in brief: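 Pooled human liver microsomes in 100 mM potassium phosphate, pH 7.4, with test compound at 5 μM final. Reaction started with 1 mM NADPH (final) and run at 37 °C in a shaking water bath for 0, 15 and 30 min. Stopped with an equal volume of ice-cold acetonitrile containing 0.6 μM labetalol as internal standard. Protein was spun out and the supernatant analysed by LC-MS/MS. Blank had no compound.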

[5] = molecular target: T2, Endothelin-1 receptor (Homo sapiens) (UniProt P25101); assay: Agonist activity at ETA receptor in human SKNMC cells assessed as induction of Ca2+ mobilization at 100 nM by fluorimetric method relative to control; assay type: functional, cell-based; settings: SK-N-MC
T2 sequence (whole entry): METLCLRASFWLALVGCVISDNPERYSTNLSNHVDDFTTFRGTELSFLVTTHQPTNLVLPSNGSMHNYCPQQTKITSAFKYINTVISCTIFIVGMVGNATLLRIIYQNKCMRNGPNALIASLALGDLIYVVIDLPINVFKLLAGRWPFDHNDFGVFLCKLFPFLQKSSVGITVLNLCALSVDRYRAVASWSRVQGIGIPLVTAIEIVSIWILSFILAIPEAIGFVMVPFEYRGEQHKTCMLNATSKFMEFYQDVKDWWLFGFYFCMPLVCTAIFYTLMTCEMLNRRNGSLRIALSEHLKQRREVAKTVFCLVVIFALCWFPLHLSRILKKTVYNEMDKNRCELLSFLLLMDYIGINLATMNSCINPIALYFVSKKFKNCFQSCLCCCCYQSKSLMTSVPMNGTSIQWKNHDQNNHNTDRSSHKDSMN
Method in brief: (§2)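 ETA functional assay run by Cerep in human neuroblastoma SK-N-MC cells at 22 °C with fluorimetric read-out. Test solutions were 1, 10, 100 and 1000 nM. Agonist response is given as % of the control response to 100 nM endothelin-1. For antagonist mode, inhibition is given as % of the control endothelin-1 agonist response, with BQ-123 as reference antagonist.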

[6] = molecular target: T2, Endothelin-1 receptor (Homo sapiens); assay: Antagonist activity at ETA receptor in human SKNMC cells assessed as inhibition of endothelin-1-mediated Ca2+ mobilization at 1 nM by fluorimetric method relative to control; assay type: functional, cell-based; settings: SK-N-MC; method in brief: as §2
[7] = molecular target: T2, Endothelin-1 receptor (Homo sapiens); assay: Agonist activity at ETA receptor in human SKNMC cells assessed as induction of Ca2+ mobilization at 1 nM by fluorimetric method relative to control; assay type: functional, cell-based; settings: SK-N-MC; method in brief: as §2
[8] = molecular target: T3, Endothelin receptor type B (Homo sapiens) (UniProt P24530); assay: Agonist activity at human recombinant ETB receptor expressed in CHOK1 cells assessed as induction of Ca2+ mobilization at 100 nM by fluorimetric method relative to control; assay type: functional, cell-based; settings: CHO-K1
T3 sequence (whole entry): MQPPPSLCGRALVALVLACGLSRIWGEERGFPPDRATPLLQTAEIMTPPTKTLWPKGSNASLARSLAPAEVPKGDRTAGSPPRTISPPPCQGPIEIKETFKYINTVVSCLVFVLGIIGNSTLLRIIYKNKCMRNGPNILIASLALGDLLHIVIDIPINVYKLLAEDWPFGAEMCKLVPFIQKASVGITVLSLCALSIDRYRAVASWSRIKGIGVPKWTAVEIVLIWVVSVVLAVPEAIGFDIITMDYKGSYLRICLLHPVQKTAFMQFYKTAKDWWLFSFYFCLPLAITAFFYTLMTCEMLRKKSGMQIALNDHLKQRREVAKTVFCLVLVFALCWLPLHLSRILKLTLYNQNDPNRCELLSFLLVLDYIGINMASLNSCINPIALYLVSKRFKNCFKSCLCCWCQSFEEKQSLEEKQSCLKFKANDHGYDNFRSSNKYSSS
Method in brief: as §2, with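 “ETB” for “ETA”, “recombinant CHO-k1” for “neuroblastoma SK-N-MC”, “BQ-788” for “BQ-123”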

Cytochrome P450 3A4 [9] = molecular target: T1, Cytochrome P450 3A4; assay: Drug level assessed as human recombinant CYP3A4-mediated compound formation treated with 4-(1,1,1,3,3,3-Hexafluoro-2-methoxypropan-2-yl)-N-(6-(2-hydroxyethoxy)-5-(2-methoxyphenoxy)-2,2'-bipyrimidin-4-yl)benzenesulfonamide at 5 uM in presence of NADPH after 30 mins by LC-MS/MS analysis; assay type: ADME; settings: recombinant enzyme, 0.5 h; method in brief: as §1
Cytochrome P450 2C9 = Cytochrome P450 2C9 (Homo sapiens, UniProt P11712); assay: Drug metabolism assessed as human recombinant CYP2C9-mediated metabolite formation by measuring parent compound remaining at 5 uM in presence of NADPH after 30 mins by LC-MS/MS analysis; assay type: ADME; settings: recombinant enzyme, 0.5 h; method in brief: as §1
Cytochrome P450 2C9, sequence (P11712 whole entry): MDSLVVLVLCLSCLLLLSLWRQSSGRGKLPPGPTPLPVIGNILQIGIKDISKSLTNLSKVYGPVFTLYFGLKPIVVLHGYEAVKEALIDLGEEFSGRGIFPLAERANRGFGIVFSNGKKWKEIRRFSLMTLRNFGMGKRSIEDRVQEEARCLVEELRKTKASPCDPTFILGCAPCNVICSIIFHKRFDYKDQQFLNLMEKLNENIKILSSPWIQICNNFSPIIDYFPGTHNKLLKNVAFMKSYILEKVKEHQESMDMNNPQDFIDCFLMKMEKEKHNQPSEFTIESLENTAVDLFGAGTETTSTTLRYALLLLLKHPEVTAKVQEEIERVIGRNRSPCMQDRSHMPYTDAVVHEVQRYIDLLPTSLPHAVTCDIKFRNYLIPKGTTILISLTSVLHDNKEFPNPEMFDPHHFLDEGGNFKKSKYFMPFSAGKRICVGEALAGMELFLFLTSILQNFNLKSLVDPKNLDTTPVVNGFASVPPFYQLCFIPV

[10] = molecular target: T3, Endothelin receptor type B (Homo sapiens); assay: Antagonist activity at human recombinant ETB expressed in CHOK1 cells assessed as inhibition of endothelin-1-mediated Ca2+ mobilization at 100 nM by fluorimetric method relative to control; assay type: functional, cell-based; settings: CHO-K1
Method in brief: as §2, with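 “ETB” for “ETA”, “recombinant CHO-k1” for “neuroblastoma SK-N-MC”, “BQ-788” for “BQ-123”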

[11] = molecular target: T3, Endothelin receptor type B (Homo sapiens); assay: Agonist activity at human recombinant ETB receptor expressed in CHOK1 cells assessed as induction of Ca2+ mobilization at 1 nM by fluorimetric method relative to control; assay type: functional, cell-based; settings: CHO-K1
Method in brief: as §2, with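 “ETB” for “ETA”, “recombinant CHO-k1” for “neuroblastoma SK-N-MC”, “BQ-788” for “BQ-123”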

[12] = Cytotoxicity against CHOK1 cells assessed as decrease in cell viability after 24 hrs by MTT assay; assay type: toxicity, cell-based, Cricetulus griseus; settings: Chinese hamster, CHO-K1 cells
Method in brief: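 CHO-k1 cells grown in phenol-red-free DMEM/F-12 with 10% FBS, seeded at 20,000 cells/well and allowed to attach overnight. Exposure was 24 h to 0.1–200 μM, with DMSO as vehicle control. MTT at 1 mg/mL for 3 h at 37 °C, formazan dissolved in DMSO, absorbance read at 570 nm. Data given as % OD of vehicle control; IC50 taken from dose–response curve fits.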

[13] = molecular target: T2, Endothelin-1 receptor (Homo sapiens); assay: Antagonist activity at ETA receptor in human SKNMC cells assessed as inhibition of endothelin-1-mediated Ca2+ mobilization at 10 nM by fluorimetric method relative to control; assay type: functional, cell-based; settings: SK-N-MC; method in brief: as §2
[14] = Drug level in human liver microsomes treated with 4-(1,1,1,3,3,3-Hexafluoro-2-methoxypropan-2-yl)-N-(6-(2-hydroxyethoxy)-5-(2-methoxyphenoxy)-2,2'-bipyrimidin-4-yl)benzenesulfonamide at 5 uM in presence of NADPH after 30 mins by LC-MS/MS analysis; assay type: ADME; settings: 0.5 h; method in brief: as §1
[15] = molecular target: T2, Endothelin-1 receptor (Homo sapiens); assay: Antagonist activity at ETA receptor in human SKNMC cells assessed as inhibition of endothelin-1-mediated Ca2+ mobilization at 100 nM by fluorimetric method relative to control; assay type: functional, cell-based; settings: SK-N-MC; method in brief: as §2
[16] = molecular target: T3, Endothelin receptor type B (Homo sapiens); assay: Antagonist activity at human recombinant ETB expressed in CHOK1 cells assessed as inhibition of endothelin-1-mediated Ca2+ mobilization at 1 nM by fluorimetric method relative to control; assay type: functional, cell-based; settings: CHO-K1
Method in brief: as §2, with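 “ETB” for “ETA”, “recombinant CHO-k1” for “neuroblastoma SK-N-MC”, “BQ-788” for “BQ-123”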

[17] = molecular target: T3, Endothelin receptor type B (Homo sapiens); assay: Antagonist activity at human recombinant ETB expressed in CHOK1 cells assessed as inhibition of endothelin-1-mediated Ca2+ mobilization at 10 nM by fluorimetric method relative to control; assay type: functional, cell-based; settings: CHO-K1
Method in brief: as §2, with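 “ETB” for “ETA”, “recombinant CHO-k1” for “neuroblastoma SK-N-MC”, “BQ-788” for “BQ-123”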

[18] = molecular target: T2, Endothelin-1 receptor (Homo sapiens); assay: Agonist activity at ETA receptor in human SKNMC cells assessed as induction of Ca2+ mobilization at 10 nM by fluorimetric method relative to control; assay type: functional, cell-based; settings: SK-N-MC; method in brief: as §2
[19] = molecular target: T3, Endothelin receptor type B (Homo sapiens); assay: Agonist activity at human recombinant ETB receptor expressed in CHOK1 cells assessed as induction of Ca2+ mobilization at 10 nM by fluorimetric method relative to control; assay type: functional, cell-based; settings: CHO-K1
Method in brief: as §2, with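 “ETB” for “ETA”, “recombinant CHO-k1” for “neuroblastoma SK-N-MC”, “BQ-788” for “BQ-123”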

Cytochrome P450 3A4 [20] = molecular target: T1, Cytochrome P450 3A4; assay: Drug metabolism assessed as human recombinant CYP3A4-mediated metabolite formation by measuring parent compound remaining at 5 uM in presence of NADPH after 30 mins by LC-MS/MS analysis; assay type: ADME; settings: recombinant enzyme, 0.5 h; method in brief: as §1
Cytochrome P450 2D6 = Cytochrome P450 2D6 (Homo sapiens, UniProt P10635); assay: Drug metabolism assessed as human recombinant CYP2D6-mediated metabolite formation by measuring parent compound remaining at 5 uM in presence of NADPH after 30 mins by LC-MS/MS analysis; assay type: ADME; settings: recombinant enzyme, 0.5 h; method in brief: as §1
Cytochrome P450 2D6, sequence (P10635 whole entry): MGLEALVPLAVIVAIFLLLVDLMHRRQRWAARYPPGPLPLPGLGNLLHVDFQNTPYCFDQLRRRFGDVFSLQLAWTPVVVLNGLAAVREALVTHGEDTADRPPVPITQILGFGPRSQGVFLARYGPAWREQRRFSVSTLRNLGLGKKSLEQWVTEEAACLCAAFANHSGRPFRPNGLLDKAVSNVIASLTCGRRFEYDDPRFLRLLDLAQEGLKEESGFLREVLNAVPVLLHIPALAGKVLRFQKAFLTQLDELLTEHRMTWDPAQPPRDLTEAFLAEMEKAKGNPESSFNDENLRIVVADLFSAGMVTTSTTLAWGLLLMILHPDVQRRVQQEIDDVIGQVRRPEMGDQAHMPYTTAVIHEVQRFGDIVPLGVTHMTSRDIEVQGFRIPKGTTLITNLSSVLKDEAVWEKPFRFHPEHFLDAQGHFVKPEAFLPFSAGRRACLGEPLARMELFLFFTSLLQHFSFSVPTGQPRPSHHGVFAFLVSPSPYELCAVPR

[21] = Drug level in human liver microsomes treated with 4-(1,1,1,2,3,3,3-Heptafluoropropan-2-yl)-N-(6-(2-hydroxyethoxy)-5-(2-methoxyphenoxy)-2,2'-bipyrimidin-4-yl)benzenesulfonamide at 5 uM in presence of NADPH after 30 mins by LC-MS/MS analysis; assay type: ADME; settings: 0.5 h; method in brief: as §1
Cytochrome P450 3A4 [22] = molecular target: T1, Cytochrome P450 3A4; assay: Drug level assessed as human recombinant CYP3A4-mediated compound formation treated with 4-(1,1,1,2,3,3,3-Heptafluoropropan-2-yl)-N-(6-(2-hydroxyethoxy)-5-(2-methoxyphenoxy)-2,2'-bipyrimidin-4-yl)benzenesulfonamide at 5 uM in presence of NADPH after 30 mins by LC-MS/MS analysis; assay type: ADME; settings: recombinant enzyme, 0.5 h; method in brief: as §1
[23] = Drug level in human liver microsomes treated with bosentan at 5 uM in presence of NADPH after 30 mins by LC-MS/MS analysis; assay type: ADME; settings: 0.5 h; method in brief: as §1
Cytochrome P450 3A4 [24] = molecular target: T1, Cytochrome P450 3A4; assay: Drug level assessed as human recombinant CYP3A4-mediated compound formation treated with bosentan at 5 uM in presence of NADPH after 30 mins by LC-MS/MS analysis; assay type: ADME; settings: recombinant enzyme, 0.5 h; method in brief: as §1

SMILES: COc1ccccc1Oc1c(NS(=O)(=O)c2ccc(C(O)(C(F)(F)F)C(F)(F)F)cc2)nc(-c2ncccn2)nc1OCCO
- Drug metabolism [1]: Metabolite_Detected
- Retention_time [2]: 4.72 min
- Drug metabolism (Cytochrome P450 3A4 [3]): Metabolite_Detected
- remaining at 0.5 h, 5 µM [4]: 90.1%
- Activity [5]: 0%
- inhibition [6]: -9%
- Activity [7]: 0%
- Activity [8]: -1%
- Drug metabolism (Cytochrome P450 3A4 [9]): Metabolite_Detected
- Stability (Cytochrome P450 2C9): 100%
- inhibition [10]: 14%
- Activity [11]: -1%
- IC50 at 24 h [12]: > 200 µM
- inhibition [13]: -5%
- Drug metabolism [14]: Metabolite_Detected
- inhibition [15]: -7%
- inhibition [16]: 12%
- inhibition [17]: 11%
- Activity [18]: 0%
- Activity [19]: -1%
- Stability (Cytochrome P450 3A4 [20]): 72.8%
- Stability (Cytochrome P450 2D6): > 99%

SMILES: O=S(=O)(Nc1nc(-c2ncccn2)nc(OCCO)c1Oc1ccccc1O)c1ccc(C(F)(C(F)(F)F)C(F)(F)F)cc1
- Retention_time [2]: 5.27 min
- Drug metabolism [21]: Metabolite_Detected
- Drug metabolism (Cytochrome P450 3A4 [22]): Metabolite_Detected

SMILES: CCOc1nc(-c2ncccn2)nc(NS(=O)(=O)c2ccc(C(C)(C)C)cc2)c1Oc1ccccc1O
- Retention_time [2]: 5.52 min

SMILES: CC(C)(CO)c1ccc(S(=O)(=O)Nc2nc(-c3ncccn3)nc(OCCO)c2Oc2ccccc2O)cc1
- Retention_time [2]: 4.16 min
- Drug metabolism [23]: Metabolite_Detected
- Drug metabolism (Cytochrome P450 3A4 [24]): Metabolite_Detected
